Experiments:
[1] = molecular target: T1, Lysyl oxidase homolog 2 (Homo sapiens, UniProt Q9Y4K0); experiment: Inhibition of LOXL2 in human IMR90 cells using putrescine as substrate preincubated with enzyme for 30 mins followed by substrate addition and measured every 2.5 mins for 30 mins by Amplex-Red oxidation assay; type: cell-based
T1 sequence (Q9Y4K0 whole entry): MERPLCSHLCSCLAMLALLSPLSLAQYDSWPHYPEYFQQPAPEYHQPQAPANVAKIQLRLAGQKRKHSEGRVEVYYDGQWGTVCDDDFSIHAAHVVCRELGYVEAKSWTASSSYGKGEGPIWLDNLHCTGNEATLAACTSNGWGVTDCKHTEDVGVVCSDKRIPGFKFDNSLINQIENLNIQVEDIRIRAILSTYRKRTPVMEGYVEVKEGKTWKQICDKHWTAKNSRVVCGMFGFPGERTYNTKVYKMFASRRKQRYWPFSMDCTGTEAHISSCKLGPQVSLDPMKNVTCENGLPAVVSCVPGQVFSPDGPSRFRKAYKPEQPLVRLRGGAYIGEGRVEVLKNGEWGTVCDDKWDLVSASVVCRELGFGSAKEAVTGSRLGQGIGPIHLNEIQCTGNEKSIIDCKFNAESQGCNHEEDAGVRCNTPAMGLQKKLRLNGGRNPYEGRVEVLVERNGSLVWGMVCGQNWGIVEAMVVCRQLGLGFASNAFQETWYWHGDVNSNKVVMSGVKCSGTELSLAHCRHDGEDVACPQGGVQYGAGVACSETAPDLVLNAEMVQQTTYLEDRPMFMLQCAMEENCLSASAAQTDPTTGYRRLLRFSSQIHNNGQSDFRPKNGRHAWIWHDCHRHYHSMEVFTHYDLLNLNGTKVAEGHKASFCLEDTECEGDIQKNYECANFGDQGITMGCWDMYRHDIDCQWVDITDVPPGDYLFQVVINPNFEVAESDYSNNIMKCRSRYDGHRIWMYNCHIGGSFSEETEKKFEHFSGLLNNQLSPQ
In short: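 IMR90 fibroblasts grown in MEM/10% FBS to 80% confluence, then 48-72 h in phenol-red-free 0.1% FBS medium. Conditioned medium concentrated 40-fold (10 kDa). LOX and LOXL2 separated on a 50 kDa filter in 6 M urea/borate, then diluted back to 1.2 M urea. Preincubated 30 min at 37 °C with compound; Amplex Red/HRP/putrescine readout every 2.5 min over 30 min.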

[2] = molecular target: T2, Lysyl oxidase homolog 3 (Homo sapiens, UniProt P58215); experiment: Inhibition of recombinant C-terminal His-tagged human LOXL3 (1 to 753 residues) expressed in CHO cells using putrescine as substrate preincubated with enzyme for 30 mins followed by substrate addition and measured every 2.5 mins for 30 mins by Amplex-Red oxidation assay
T2 sequence (P58215 whole entry): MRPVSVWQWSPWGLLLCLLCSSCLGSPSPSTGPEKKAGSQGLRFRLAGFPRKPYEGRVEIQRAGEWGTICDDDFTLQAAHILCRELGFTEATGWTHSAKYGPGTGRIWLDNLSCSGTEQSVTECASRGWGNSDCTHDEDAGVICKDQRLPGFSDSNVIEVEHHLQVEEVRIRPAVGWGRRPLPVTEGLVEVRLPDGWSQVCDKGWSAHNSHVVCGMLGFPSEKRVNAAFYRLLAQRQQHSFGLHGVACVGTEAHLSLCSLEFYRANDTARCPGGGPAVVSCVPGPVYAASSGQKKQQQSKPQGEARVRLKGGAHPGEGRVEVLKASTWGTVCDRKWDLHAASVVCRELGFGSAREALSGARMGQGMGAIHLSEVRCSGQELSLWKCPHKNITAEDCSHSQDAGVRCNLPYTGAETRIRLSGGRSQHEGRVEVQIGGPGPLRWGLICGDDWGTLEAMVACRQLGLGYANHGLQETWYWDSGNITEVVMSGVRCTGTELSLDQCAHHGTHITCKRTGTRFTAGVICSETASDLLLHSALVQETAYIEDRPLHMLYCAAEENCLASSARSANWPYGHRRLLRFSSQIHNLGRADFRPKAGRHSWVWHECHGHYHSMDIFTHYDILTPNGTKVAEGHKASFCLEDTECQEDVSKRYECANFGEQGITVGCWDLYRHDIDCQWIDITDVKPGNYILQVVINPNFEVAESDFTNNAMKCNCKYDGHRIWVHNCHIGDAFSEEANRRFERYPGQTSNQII
In short: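 Recombinant human LOXL3 or LOXL4 preincubated 30 min at 37 °C with compound in 1.2 M urea/50 mM borate pH 8.2, then Amplex Red (120 µM)/HRP (1.5 U/mL) with 2 mM putrescine; fluorescence read every 2.5 min for 30 min.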

[3] = Stability in rat microsomes assessed as half life; type: ADME, Microsome
[4] = molecular target: T1, Lysyl oxidase homolog 2; experiment: Time-dependent inhibition of recombinant human C-terminal His-tagged […] (1-774 residues) expressed in mouse myeloma cells assessed as apparent inhibition constant using putrescine as substrate by kitz-wilson plot analysis
In short: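 Recombinant human LOXL2 preincubated with inhibitor for varying times at 37 °C, then 5 mM putrescine added with 120 µM Amplex Red and 1.5 U/mL HRP. Buffer was 1.2 M urea, 50 mM sodium borate, pH 8.2. Fluorescence read every 2.5 min for 30 min. Apparent Ki and kinact derived by Kitz–Wilson analysis.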

[5] = molecular target: T1, Lysyl oxidase homolog 2; experiment: Substrate activity at recombinant human C-terminal His-tagged […] (1-774 residues) expressed in mouse myeloma cells assessed as oxidative turnover at 30 uM measured after 30 mins by horseradish peroxidase-coupled amplex red reagent-based fluorescence assay relative to DMSO; type: ADME, cell-based; conditions: 0.5 h
In short: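 LOXL2 incubated with compound, no substrate present. Hydrogen peroxide generation read by Amplex Red/HRP fluorescence (ex 565, em 590 nm). Oxidative turnover at 30 min expressed relative to DMSO.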

IC50 [1]: 9 nM | IC50 [2]: 16 nM | half-life [3]: > 1.5 h | Ki [4]: 83 nM | fold change (FC) [5]: 1
SMILES: Cc1c(-c2cccc(S(=O)(=O)N(C)C)c2)c2cc(C(=O)O)ccc2n1C/C(F)=C/CN.Cl

Source: ChEMBL document CHEMBL4321820, “Identification and Optimization of Mechanism-Based Fluoroallylamine Inhibitors of Lysyl Oxidase-like 2/3” (J Med Chem, 2019)
